The values below come from ChEMBL document CHEMBL4145531, “Synthesis of novel Chlorin e6-curcumin conjugates as photosensitizers for photodynamic therapy against pancreatic carcinoma” (Eur J Med Chem, 2018).

Molecules are shown by their SMILES. pIC50: −log10 of the molar value.

Data set [1] relates to ASPC1. Nature of the data set: Potency index, ratio of chlorin e6 IC50 to compound IC50 for phototoxicity in human AsPC1 cells. In kind it is functional.
Data set [2] deals with ASPC1. In words: Phototoxicity in human AsPC1 cells assessed as induction of apoptosis by measuring early apoptotic cells at 20 nM preincubated for 3 hrs followed by 9 J/cm2 laser light irradiation and measured after 24 hrs by Annexin V-FITC/propidium iodide staining based flow cytometry (reference value: 7.05%). In kind it is functional.
Data set [3] relates to MIA PaCa-2. In words: Phototoxicity in human MIAPaCa2 cells assessed as reduction in cell viability preincubated for 3 hrs followed by 9 J/cm2 laser light irradiation and measured after 72 hrs by MTT assay. It counts as functional, cell-based. The note with it: MIA PaCa-2, light or radiation study. The method in brief:
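Cells were seeded at 5.0 x 10^3 per well and incubated overnight at 37 °C. AsPC-1 was in RPMI-1640 and MIA PaCa-2/PANC-1 in DMEM, with 10% FBS. Cells took up compound for 3h, then received 660 nm laser light (50 mW, 9 J/cm²).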

Data set [4] concerns ASPC1. Nature of the data set: Phototoxicity in human AsPC1 cells assessed as induction of apoptosis by measuring live cells at 20 nM preincubated for 3 hrs followed by 9 J/cm2 laser light irradiation and measured after 24 hrs by Annexin V-FITC/propidium iodide staining based flow cytometry (reference value: 91.51%). It counts as functional.
Data set [5] concerns ASPC1. In words: Phototoxicity in human AsPC1 cells assessed as induction of apoptosis by measuring late apoptotic cells at 40 nM preincubated for 3 hrs followed by 9 J/cm2 laser light irradiation and measured after 24 hrs by Annexin V-FITC/propidium iodide staining based flow cytometry (reference value: 0.41%). It counts as functional.
For data set [6], the system named is ASPC1. In words: Phototoxicity in human AsPC1 cells assessed as induction of apoptosis by measuring early apoptotic cells at 60 nM preincubated for 3 hrs followed by 9 J/cm2 laser light irradiation and measured after 24 hrs by Annexin V-FITC/propidium iodide staining based flow cytometry (reference value: 7.05%). It counts as functional.
Data set [7] is described as follows: Dark toxicity in human MIAPaCa2 cells assessed as reduction in cell viability after 72 hrs by MTT assay. In kind it is cell-based, MIA PaCa-2. The method in brief: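 AsPC-1 cells were grown in RPMI-1640, and MIA PaCa-2 and PANC-1 in DMEM, each with 10% FBS and 1% penicillin/streptomycin. 5.0 x 10^3 cells were seeded and left overnight at 37 °C. They were exposed to 0-300 µM compound for 3h without laser irradiation, then held 72h in the dark at 37 °C, 5% CO₂. Viability was read by MTT.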

Data set [8] in a line: Selectivity index, ratio of IC50 for dark toxicity in human AsPC1 cells to IC50 for phototoxicity in human AsPC1 cells. In kind it is cell-based. The note with it: read-out: Ratio IC50. The method in brief: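 The ratio is the dark-toxicity IC50 over the phototoxicity IC50 in the same cell line, both from 72h MTT. The dark arm received no light. The photo arm was irradiated at 660 nm, 50 mW, 9 J/cm² after 3h compound exposure.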

Take `C=Cc1c(C)c2cc3nc(c(CC(=O)OC)c4[nH]c(cc5nc(cc1[nH]2)C(C)=C5CC)c(C)c4C(=O)NCCOCCOCCNC(=O)CCCC(=O)Oc1ccc(/C=C/C(=O)CC(=O)/C=C/c2ccc(O)c(OC)c2)cc1OC)C(CCC(=O)OC)C3C` (stereo not drawn): the “Ratio IC50” value in data set [1] came to 488. Moreover, the Activity came out at 15.09% in data set [2], 77.38% in data set [4], 10.77% in data set [5] and 24.82% in data set [6]. Moreover, the pIC50 in data set [3] is 7.46. The IC50 at 72 h in data set [7] was 83 µM. Besides, the selectivity ratio in data set [8] worked out at 4650.
